Results reported in ChEMBL document CHEMBL3352004, “(7-Benzyloxy-2,3-dihydro-1H-pyrrolo[1,2-a]indol-1-yl)acetic Acids as S1P1 Functional Antagonists” (ACS Med Chem Lett, 2014).
≈ marks a conversion by molar mass, not a printed value. Calls of active or inactive are those of the source. The rule behind the calls is not given here.

Legend:
[1] = target: Sphingosine-1-phosphate receptor 1 (Canis lupus familiaris) (UniProt W5VNF7); test: Agonist activity at dog S1P1 receptor assessed as cAMP accumulation by HTRF assay relative to S1P; type: functional
[2] = target: Sphingosine 1-phosphate receptor 1 (Rattus norvegicus) (UniProt P48303); test: Agonist activity at rat S1P1 receptor assessed as cAMP accumulation by HTRF assay relative to S1P; type: functional
[3] = Cmax rat at 1000 mg/kg, po; type: ADME, organism-based; set-up: dose 1000 mg/kg, route oral; details: in vivo
[4] = AUC (0 to infinity) in Sprague-Dawley rat at 1 mg/kg, iv or at 1 mg/kg, po; type: ADME, organism-based; details: plasma
Cytochrome P450 1A2 = Cytochrome P450 1A2 (Homo sapiens, UniProt P05177); test: Inhibition of CYP1A2 (unknown origin); type: ADME
[5] = Ratio of drug level in rat brain to plasma at 1 mg/kg, po dosed for 6 consecutive days; type: ADME, organism-based; set-up: dose 1 mg/kg, route oral; details: read-out: BPR
Outline: (§1)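 Repeat-dose rat CNS distribution: 1.0 mg/kg given on six consecutive days. Plasma, brain and CSF were sampled over the 24 h after the last dose. Average concentrations in brain and plasma gave the brain-to-plasma ratio.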

Mus musculus [6] = test: Reduction of disease index score in C57Bl/6 mouse experimental autoimmune encephalomyelitis model of multiple sclerosis at 0.1 mg/kg dosed for 24 days; type: functional, organism-based; set-up: dose 0.1 mg/kg
Outline: (§2)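 Female C57Bl/6 mice with EAE, a demyelinating autoimmune disease induced to model MS, given compound orally at 0.1, 0.3 or 1.0 mg/kg for 24 days alongside a vehicle group. Clinical scoring began on day 10: 0 healthy; 1 limp tail or hind-limb weakness; 2 limp tail plus limb weakness, or weakness of ≥2 limbs; 3 severe limb weakness or single-limb paralysis; 4 paralysis of ≥2 limbs; 5 death. Mean group score reported.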

[7] = target: T1, Sphingosine 1-phosphate receptor 4 (Homo sapiens, UniProt O95977); test: Agonist activity at human S1P4 receptor by beta-arrestin recruitment assay
T1 sequence (O95977 whole entry): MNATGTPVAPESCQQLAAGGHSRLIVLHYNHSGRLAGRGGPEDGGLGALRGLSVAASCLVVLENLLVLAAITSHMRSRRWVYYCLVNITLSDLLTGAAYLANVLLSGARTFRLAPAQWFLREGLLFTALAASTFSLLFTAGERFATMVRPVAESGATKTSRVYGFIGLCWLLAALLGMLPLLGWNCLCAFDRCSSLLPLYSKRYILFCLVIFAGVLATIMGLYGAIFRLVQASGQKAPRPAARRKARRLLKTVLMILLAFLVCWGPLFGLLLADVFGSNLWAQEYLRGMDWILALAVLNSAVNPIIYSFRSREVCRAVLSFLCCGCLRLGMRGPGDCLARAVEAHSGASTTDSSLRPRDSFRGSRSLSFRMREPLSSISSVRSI

[8] = target: T2, Sphingosine 1-phosphate receptor 1 (Homo sapiens, UniProt P21453); test: Agonist activity at human S1P1 receptor by beta-arrestin recruitment assay relative to S1P
Mus musculus [9] = test: Reduction of disease index score in C57Bl/6 mouse experimental autoimmune encephalomyelitis model of multiple sclerosis at 0.1 to 0.3 mg/kg dosed for 24 days; type: functional, organism-based; outline: as §2
[10] = Solubility in water in crystal phase; type: physicochemical
[11] = target: T3, Sphingosine 1-phosphate receptor 5 (Homo sapiens, UniProt Q9H228); test: Agonist activity at human S1P5 receptor by beta-arrestin recruitment assay
[12] = target: Sphingosine 1-phosphate receptor 1 (Rattus norvegicus, UniProt P48303); test: Agonist activity at rat S1P1 receptor assessed as cAMP accumulation by HTRF assay; type: functional
Outline: (§3)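 S1P1 engagement measured as cyclase activity in a homogeneous time-resolved fluorescence (HTRF) assay.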

[13] = target: Sphingosine 1-phosphate receptor 1 (Macaca mulatta, UniProt H9EUW9); test: Agonist activity at monkey S1P1 receptor assessed as cAMP accumulation by HTRF assay; type: functional; outline: as §3
Cytochrome P450 2C9 = Cytochrome P450 2C9 (Homo sapiens, UniProt P11712); test: Inhibition of CYP2C9 (unknown origin); type: ADME
[14] = target: T2, Sphingosine 1-phosphate receptor 1; test: Agonist activity at human S1P1 receptor assessed as cAMP accumulation by HTRF assay relative to S1P; type: functional
Cytochrome P450 2C19 = Cytochrome P450 2C19 (Homo sapiens, UniProt P33261); test: Inhibition of CYP2C19 (unknown origin); type: ADME
[15] = target: T2, Sphingosine 1-phosphate receptor 1; test: Agonist activity at human S1P1 receptor assessed as cAMP accumulation by HTRF assay; type: functional; outline: as §3
[16] = Drug level in rat plasma at 1 mg/kg, po dosed for 6 consecutive days; type: ADME, organism-based; set-up: dose 1 mg/kg, route oral; outline: as §1
[17] = target: Voltage-gated inwardly rectifying potassium channel KCNH2 (Homo sapiens, UniProt Q12809); test: Binding affinity to human ERG
[18] = target: Sphingosine 1-phosphate receptor 1 (Mus musculus) (UniProt O08530); test: Agonist activity at mouse S1P1 receptor assessed as cAMP accumulation by HTRF assay relative to S1P; type: functional
[19] = Cmax in Sprague-Dawley rat at 1 mg/kg, po; type: ADME, organism-based; set-up: dose 1 mg/kg, route oral; details: in vivo
[20] = target: T4, Sphingosine 1-phosphate receptor 4 (Homo sapiens) (UniProt O95977); test: Agonist activity at human S1P4 receptor by beta-arrestin recruitment assay relative to S1P
T4 sequence (whole entry): T1 sequence (O95977 whole entry)

Cytochrome P450 2D6 = Cytochrome P450 2D6 (Homo sapiens, UniProt P10635); test: Inhibition of CYP2D6 (unknown origin); type: ADME
[21] = Elimination half life in Sprague-Dawley rat at 1 mg/kg, po; type: ADME, organism-based; set-up: dose 1 mg/kg, route oral; details: in vivo, read-out: beta t1/2 (converted)
[22] = target: Sphingosine 1-phosphate receptor 3 (Homo sapiens, UniProt Q99500); test: Agonist activity at human S1P3 receptor by beta-arrestin recruitment assay
Rattus norvegicus [23] = species: Rattus norvegicus; test: Toxicity in telemeterized rat assessed as effect on cardiovascular function; type: organism-based, Heart; details: in vivo
Rattus norvegicus [24] = species: Rattus norvegicus; test: Reduction in lymphocyte count in Sprague-Dawley rat; type: functional, organism-based
Outline: (§4)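 A PK/PD model relating plasma drug concentration to circulating lymphocyte counts was used to derive the plasma concentration that reduces lymphocytes by 50% (LL IC50, ng/mL).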

[25] = target: T3, Sphingosine 1-phosphate receptor 5; test: Agonist activity at human S1P5 receptor by beta-arrestin recruitment assay relative to S1P
[26] = target: Sphingosine 1-phosphate receptor 1 (Mus musculus, UniProt O08530); test: Agonist activity at mouse S1P1 receptor assessed as cAMP accumulation by HTRF assay; type: functional; outline: as §3
[27] = tested on: P2Y purinoceptor (Rattus norvegicus); test: Binding affinity to P2Y purinoceptor (rat) by [35S]dATPalphaS competitive binding assay
[28] = Systemic clearance in Sprague-Dawley rat at 1 mg/kg, iv; type: ADME, organism-based; set-up: dose 1 mg/kg, route intravenous; details: in vivo
[29] = target: Sphingosine 1-phosphate receptor 1 (Macaca mulatta) (UniProt H9EUW9); test: Agonist activity at monkey S1P1 receptor assessed as cAMP accumulation by HTRF assay relative to S1P; type: functional
Mus musculus [30] = species: Mus musculus; test: Reduction in lymphocyte count in mouse; type: functional, organism-based; outline: as §4
[31] = Activation of Inward rectifier potassium channel in human atrial myocytes; type: cell-based; details: Cardiac atrium
Mus musculus [32] = test: Prevention of severity of disease in C57Bl/6 mouse experimental autoimmune encephalomyelitis model of multiple sclerosis at 1 mg/kg dosed for 24 days; type: functional, organism-based; set-up: dose 1 mg/kg; outline: as §2
[33] = Drug level in rat brain at 1 mg/kg, po dosed for 6 consecutive days; type: ADME, organism-based; set-up: dose 1 mg/kg, route oral; details: read-out: Drug uptake; outline: as §1
[34] = Oral bioavailability in Sprague-Dawley rat at 1 mg/kg; type: ADME, organism-based; details: in vivo
[35] = Tmax in Sprague-Dawley rat at 1 mg/kg, po; type: ADME, organism-based; set-up: dose 1 mg/kg, route oral; details: in vivo
[36] = target: Sphingosine 1-phosphate receptor 2 (Homo sapiens, UniProt O95136); test: Agonist activity at human S1P2 receptor by beta-arrestin recruitment assay
[37] = Solubility in water in L-lysine adduct form; type: physicochemical
[38] = Volume of distribution at steady state in Sprague-Dawley rat at 1 mg/kg, iv; type: ADME, organism-based; set-up: dose 1 mg/kg, route intravenous; details: in vivo, read-out: Vdss
[39] = Ratio of drug level in brain to plasma in Sprague-Dawley rat; type: ADME; details: read-out: BPR
Outline: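 Abbreviated rat CNS distribution: a single 1.0 mg/kg oral dose, with brain and plasma drug levels measured over 6 h. Brain-to-plasma ratio derived from these levels.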

[40] = target: Sphingosine-1-phosphate receptor 1 (Canis lupus familiaris, UniProt W5VNF7); test: Agonist activity at dog S1P1 receptor assessed as cAMP accumulation by HTRF assay; type: functional; outline: as §3
[41] = target: T2, Sphingosine 1-phosphate receptor 1; test: Agonist activity at human S1P1 receptor by beta-arrestin recruitment assay
Cytochrome P450 3A4 = Cytochrome P450 3A4 (Homo sapiens, UniProt P08684); test: Inhibition of CYP3A4 (unknown origin); type: ADME

T2 sequence (P21453 whole entry): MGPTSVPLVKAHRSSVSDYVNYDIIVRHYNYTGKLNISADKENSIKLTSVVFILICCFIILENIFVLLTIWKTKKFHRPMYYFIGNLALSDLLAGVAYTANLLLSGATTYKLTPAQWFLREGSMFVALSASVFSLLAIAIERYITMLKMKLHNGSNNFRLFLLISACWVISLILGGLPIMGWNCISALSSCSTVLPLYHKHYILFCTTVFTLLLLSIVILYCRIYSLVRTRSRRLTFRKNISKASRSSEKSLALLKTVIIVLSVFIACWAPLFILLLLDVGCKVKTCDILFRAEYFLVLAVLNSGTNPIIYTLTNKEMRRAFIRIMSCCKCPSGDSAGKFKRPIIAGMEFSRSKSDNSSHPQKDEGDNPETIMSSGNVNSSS
T3 sequence (Q9H228 whole entry): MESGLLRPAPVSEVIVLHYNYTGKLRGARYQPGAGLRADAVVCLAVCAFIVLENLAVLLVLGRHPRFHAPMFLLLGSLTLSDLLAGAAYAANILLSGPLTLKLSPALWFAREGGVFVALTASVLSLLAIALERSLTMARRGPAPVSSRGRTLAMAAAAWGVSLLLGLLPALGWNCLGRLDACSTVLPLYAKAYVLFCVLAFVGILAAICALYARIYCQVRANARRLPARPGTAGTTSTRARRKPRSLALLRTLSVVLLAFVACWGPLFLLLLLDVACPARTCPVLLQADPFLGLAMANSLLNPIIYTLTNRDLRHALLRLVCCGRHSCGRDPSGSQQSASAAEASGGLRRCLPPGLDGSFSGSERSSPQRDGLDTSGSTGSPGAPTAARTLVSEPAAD
Chain of Cytochrome P450 2D6 (P10635 whole entry): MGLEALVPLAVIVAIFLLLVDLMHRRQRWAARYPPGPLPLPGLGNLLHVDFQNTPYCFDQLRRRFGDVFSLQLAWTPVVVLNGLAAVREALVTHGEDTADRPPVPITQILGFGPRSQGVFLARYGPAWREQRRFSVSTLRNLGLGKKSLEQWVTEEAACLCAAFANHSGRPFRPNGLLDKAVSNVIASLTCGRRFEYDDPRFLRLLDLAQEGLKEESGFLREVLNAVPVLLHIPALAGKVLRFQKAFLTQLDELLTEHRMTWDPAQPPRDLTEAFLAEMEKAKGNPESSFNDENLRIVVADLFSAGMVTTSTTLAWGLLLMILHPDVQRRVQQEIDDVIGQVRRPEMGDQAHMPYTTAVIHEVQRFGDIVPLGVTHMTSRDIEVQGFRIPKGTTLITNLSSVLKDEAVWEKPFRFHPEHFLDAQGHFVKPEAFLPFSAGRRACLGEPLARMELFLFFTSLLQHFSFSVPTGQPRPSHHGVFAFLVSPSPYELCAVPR
Chain of Sphingosine 1-phosphate receptor 1 (Rattus norvegicus, UniProt P48303) (P48303 whole entry): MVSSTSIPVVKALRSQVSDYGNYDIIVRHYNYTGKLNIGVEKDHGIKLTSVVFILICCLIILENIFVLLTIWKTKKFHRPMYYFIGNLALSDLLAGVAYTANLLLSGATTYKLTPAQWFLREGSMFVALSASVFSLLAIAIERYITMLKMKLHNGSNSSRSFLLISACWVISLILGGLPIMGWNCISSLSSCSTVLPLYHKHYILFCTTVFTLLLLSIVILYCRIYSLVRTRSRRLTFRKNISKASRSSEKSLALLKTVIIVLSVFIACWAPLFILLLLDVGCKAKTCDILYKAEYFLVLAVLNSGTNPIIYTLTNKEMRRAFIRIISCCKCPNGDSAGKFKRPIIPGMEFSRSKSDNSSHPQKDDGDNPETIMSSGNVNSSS
Chain of Sphingosine 1-phosphate receptor 1 (Rattus norvegicus) (P48303 whole entry): as above
Chain of Sphingosine-1-phosphate receptor 1 (Canis lupus familiaris) (W5VNF7 as listed by the source): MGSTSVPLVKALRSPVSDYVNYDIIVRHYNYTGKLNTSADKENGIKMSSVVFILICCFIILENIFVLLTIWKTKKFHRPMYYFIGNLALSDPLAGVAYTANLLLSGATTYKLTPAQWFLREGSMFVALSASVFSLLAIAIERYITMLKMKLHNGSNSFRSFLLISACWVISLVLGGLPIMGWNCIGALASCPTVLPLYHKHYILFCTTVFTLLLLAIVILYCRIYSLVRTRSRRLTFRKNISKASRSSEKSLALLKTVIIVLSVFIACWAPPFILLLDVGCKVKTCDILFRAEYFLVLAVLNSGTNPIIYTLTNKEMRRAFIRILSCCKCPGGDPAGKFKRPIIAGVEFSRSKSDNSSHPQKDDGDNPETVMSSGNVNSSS
Chain of Sphingosine-1-phosphate receptor 1 (W5VNF7 whole entry): as the sequence (W5VNF7 as listed by the source) above
Chain of Cytochrome P450 1A2 (P05177 whole entry): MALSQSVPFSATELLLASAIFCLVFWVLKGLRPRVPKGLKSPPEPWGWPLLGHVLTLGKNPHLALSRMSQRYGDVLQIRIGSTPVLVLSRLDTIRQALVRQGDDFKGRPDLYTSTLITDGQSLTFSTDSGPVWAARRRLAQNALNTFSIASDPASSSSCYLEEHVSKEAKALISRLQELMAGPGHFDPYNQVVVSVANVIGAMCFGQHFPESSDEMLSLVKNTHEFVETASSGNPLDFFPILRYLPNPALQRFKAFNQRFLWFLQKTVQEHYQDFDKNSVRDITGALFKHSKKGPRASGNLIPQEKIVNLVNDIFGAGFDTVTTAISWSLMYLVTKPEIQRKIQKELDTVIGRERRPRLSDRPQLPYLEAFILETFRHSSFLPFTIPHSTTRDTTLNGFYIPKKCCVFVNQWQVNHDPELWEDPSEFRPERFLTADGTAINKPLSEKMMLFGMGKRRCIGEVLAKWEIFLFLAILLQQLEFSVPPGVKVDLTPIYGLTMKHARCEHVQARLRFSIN
Chain of Sphingosine 1-phosphate receptor 3 (Q99500 whole entry): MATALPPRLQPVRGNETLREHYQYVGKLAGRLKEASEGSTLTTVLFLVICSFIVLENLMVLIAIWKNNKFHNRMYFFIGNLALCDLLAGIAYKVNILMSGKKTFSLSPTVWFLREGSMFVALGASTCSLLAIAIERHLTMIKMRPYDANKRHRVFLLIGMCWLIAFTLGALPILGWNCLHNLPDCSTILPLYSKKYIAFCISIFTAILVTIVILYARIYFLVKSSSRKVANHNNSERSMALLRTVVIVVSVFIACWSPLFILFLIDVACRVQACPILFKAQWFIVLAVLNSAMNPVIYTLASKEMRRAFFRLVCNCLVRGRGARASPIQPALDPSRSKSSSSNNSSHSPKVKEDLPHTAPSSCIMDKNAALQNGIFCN
Chain of Voltage-gated inwardly rectifying potassium channel KCNH2 (Q12809 whole entry): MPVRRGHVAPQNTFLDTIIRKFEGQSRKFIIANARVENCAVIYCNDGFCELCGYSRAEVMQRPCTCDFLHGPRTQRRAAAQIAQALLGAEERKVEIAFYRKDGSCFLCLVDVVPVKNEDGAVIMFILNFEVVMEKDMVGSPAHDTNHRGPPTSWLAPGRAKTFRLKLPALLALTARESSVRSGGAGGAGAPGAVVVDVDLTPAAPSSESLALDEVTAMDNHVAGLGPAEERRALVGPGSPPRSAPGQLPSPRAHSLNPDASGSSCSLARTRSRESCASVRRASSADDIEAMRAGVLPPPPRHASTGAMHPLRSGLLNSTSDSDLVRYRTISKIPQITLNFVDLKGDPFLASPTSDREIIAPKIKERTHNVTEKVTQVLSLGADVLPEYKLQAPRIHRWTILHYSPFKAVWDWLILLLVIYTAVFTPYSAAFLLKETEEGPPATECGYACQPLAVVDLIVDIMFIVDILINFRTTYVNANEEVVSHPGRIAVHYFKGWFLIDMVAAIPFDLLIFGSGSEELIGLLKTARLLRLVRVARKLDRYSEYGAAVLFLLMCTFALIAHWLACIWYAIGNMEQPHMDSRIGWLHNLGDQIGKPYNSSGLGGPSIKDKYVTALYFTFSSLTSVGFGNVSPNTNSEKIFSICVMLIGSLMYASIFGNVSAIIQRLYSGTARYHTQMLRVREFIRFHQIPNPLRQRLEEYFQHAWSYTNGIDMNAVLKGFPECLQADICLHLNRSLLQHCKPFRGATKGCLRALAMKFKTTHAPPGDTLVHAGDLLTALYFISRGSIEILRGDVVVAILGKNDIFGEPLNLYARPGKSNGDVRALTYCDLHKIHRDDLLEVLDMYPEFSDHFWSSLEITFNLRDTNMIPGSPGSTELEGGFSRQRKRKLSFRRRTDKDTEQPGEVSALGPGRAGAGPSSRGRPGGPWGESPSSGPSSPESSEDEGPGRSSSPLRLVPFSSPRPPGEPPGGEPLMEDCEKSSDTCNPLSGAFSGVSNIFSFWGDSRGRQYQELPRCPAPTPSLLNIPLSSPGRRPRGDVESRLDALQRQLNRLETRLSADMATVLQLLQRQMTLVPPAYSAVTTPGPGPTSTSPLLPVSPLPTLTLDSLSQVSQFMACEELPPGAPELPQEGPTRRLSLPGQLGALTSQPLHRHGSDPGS
Chain of Sphingosine 1-phosphate receptor 2 (O95136 whole entry): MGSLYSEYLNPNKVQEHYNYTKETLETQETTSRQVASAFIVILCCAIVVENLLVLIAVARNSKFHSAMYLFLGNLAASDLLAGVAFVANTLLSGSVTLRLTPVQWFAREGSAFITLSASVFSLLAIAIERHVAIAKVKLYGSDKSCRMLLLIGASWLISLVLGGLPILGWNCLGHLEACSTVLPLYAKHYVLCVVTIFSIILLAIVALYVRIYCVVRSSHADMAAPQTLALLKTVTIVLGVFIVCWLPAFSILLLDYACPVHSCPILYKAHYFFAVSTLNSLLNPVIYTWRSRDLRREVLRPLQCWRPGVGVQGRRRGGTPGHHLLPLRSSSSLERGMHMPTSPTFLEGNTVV
Chain of Sphingosine 1-phosphate receptor 1 (Mus musculus) (O08530 whole entry): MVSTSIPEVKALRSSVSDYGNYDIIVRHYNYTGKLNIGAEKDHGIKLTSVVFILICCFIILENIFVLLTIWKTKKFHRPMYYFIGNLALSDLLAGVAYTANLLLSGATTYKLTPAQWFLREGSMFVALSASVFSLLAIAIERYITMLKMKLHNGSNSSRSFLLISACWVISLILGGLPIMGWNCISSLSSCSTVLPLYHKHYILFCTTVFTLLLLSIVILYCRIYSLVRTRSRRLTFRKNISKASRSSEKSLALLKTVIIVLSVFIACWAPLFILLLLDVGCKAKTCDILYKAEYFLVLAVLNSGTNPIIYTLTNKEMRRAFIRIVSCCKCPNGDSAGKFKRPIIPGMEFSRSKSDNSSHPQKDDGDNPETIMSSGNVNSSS
Chain of Sphingosine 1-phosphate receptor 1 (Mus musculus, UniProt O08530) (O08530 whole entry): as above

- Emax [1]: 59%
- Emax [2]: 81%
- Cmax [3]: 72200 ng/mL
- AUC(0-inf) [4]: 6160 ng·h/mL
- IC50 (Cytochrome P450 1A2): > 50000 nM
- Kp at 6 days [5]: 1.61
- EC50 [7]: 85 nM
- Emax [8]: 112%
- solubility [10]: < 0.001 mg/mL
- EC50 [11]: 19 nM
- EC50 [12]: 0.05 nM
- EC50 [13]: 0.058 nM
- IC50 (Cytochrome P450 2C9): > 50000 nM
- Emax [14]: 99%
- IC50 (Cytochrome P450 2C19): > 50000 nM
- EC50 [15]: 0.021 nM
- concentration at 6 days [16]: 352 ng/mL
- Emax [18]: 95%
- Cmax [19]: 584 ng/mL
- Emax [20]: 29%
- IC50 (Cytochrome P450 2D6): > 50000 nM
- half-life [21]: 5.09 h
- EC50 [22]: > 10000 nM
- IC50 (Rattus norvegicus [24]): 0.0254 µg/mL (≈ 0.0527 µM)
- Emax [25]: 59%
- EC50 [26]: 0.064 nM
- IC50 [27]: Not Active
- clearance [28]: 1.54 mL/min/kg
- Emax [29]: 84%
- IC50 (Mus musculus [30]): 0.0183 µg/mL (≈ 0.038 µM)
- EC50 [31]: 8.9 nM
- concentration at 6 days [33]: 568 ng/mL
- bioavailability [34]: 56.6%
- Tmax [35]: 4.67 h
- EC50 [36]: > 10000 nM
- solubility [37]: > 100 mg/mL
- Vd [38]: 0.831 L/kg
- Kp [39]: 0.27
- EC50 [40]: 0.049 nM
- EC50 [41]: 0.62 nM
- IC50 (Cytochrome P450 3A4): > 50000 nM
Structure (SMILES): CC(C)Oc1ccc(COc2ccc3c(c2)c(Cl)c2n3CC[C@@H]2CC(=O)O)cc1C(F)(F)F
- Activity (Mus musculus [6]): inactive
- Activity (Mus musculus [9]): Dose-dependent effect
- Activity [17]: Not Active
- Activity (Rattus norvegicus [23]): Non-toxic
- Activity (Mus musculus [32]): Active
